From ChEMBL document CHEMBL1145938, “Synthesis and structure-activity relationship of aminobenzophenones. A novel class of p38 MAP kinase inhibitors with high antiinflammatory activity” (J Med Chem, 2003) come the findings set out here.

Test [1] relates to Mus musculus. The test is described as follows: Inhibition of ear swelling induced by oxazolone in murine allergic contact dermatitis model at 0.001 mg/ear at 24 hr (in vivo). In kind it is functional. Put shortly: (§1)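 Groups of six female inbred BALB/cABOM mice (18–21 g) were sensitized with oxazolone on the clipped abdomen 7 days before right-ear challenge. Compound in acetone (20 μL) or vehicle was applied once, 30 min after challenge. Ear swelling (right minus left ear thickness) was read at 24, 48 and 72 h. Values are mean % inhibition ± SEM of four or five experiments.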

The test system of test [2] is Mus musculus. The test can be described thus: Inhibition of ear swelling induced by oxazolone in murine allergic contact dermatitis model at 0.001 mg/ear at 72 hr (in vivo). In kind it is functional. The essentials: as §1
In test [3] the target is T1, Myeloperoxidase (Mus musculus) (UniProt P11247).
T1 sequence (whole entry): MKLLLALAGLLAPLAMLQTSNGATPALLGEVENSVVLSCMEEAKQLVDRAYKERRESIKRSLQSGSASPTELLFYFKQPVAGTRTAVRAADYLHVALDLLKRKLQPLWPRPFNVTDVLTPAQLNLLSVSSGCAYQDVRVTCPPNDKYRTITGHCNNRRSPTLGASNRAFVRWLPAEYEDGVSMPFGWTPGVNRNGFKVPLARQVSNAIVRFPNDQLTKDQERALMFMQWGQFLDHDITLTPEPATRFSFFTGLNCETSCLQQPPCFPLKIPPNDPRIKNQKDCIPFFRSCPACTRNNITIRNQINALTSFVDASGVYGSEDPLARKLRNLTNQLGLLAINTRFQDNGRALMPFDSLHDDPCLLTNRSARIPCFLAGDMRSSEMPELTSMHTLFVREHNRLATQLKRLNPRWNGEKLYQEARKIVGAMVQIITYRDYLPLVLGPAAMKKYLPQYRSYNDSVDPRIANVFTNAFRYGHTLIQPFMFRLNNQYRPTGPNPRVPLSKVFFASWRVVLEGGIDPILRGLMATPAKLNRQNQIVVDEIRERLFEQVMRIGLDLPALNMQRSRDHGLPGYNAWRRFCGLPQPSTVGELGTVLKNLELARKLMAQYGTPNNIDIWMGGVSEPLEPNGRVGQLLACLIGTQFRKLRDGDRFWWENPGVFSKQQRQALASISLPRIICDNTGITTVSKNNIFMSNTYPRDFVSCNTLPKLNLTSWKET
The test can be described thus: Inhibition of myeloperoxidase (MPO) activity induced by oxazolone in murine allergic contact dermatitis model at 0.001 mg/ear at 24 hr (in vivo). In kind it is organism-based.

Test [4] relates to Mus musculus. The test is described as follows: Inhibition of ear swelling induced by oxazolone in murine allergic contact dermatitis model at 0.5 mg/ear at 48 hr (in vivo).
For test [5], the target named is T2, MAP kinase p38 (Homo sapiens, UniProt O15264+Q15759+Q16539+P53778). The test is described as follows: In vitro inhibition of cytokine IL-6 release by human […]. In kind it is functional. Put shortly: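 PBMC isolated from buffy coats, 5×10^5 cells/mL in RPMI1640 plus 2% FCS, glutamine and antibiotics. Compound added 30 min before LPS; culture 6 h. Supernatant IL-6 or IL-8 quantified by ELISA kits.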

The target in test [6] is T2, MAP kinase p38. The test is described as follows: In vitro inhibition of cytokine IL-8 release by human peripheral blood mononuclear cells.
Test [7] is filed under the species Mus musculus. The test is described as follows: Inhibition of ear swelling induced by oxazolone induced murine allergic contact dermatitis model at 0.5 mg/ear at 48 hr. In kind it is functional. The essentials: as §1
Test [8] has as its target Mitogen-activated protein kinase 8 (Homo sapiens) (UniProt P45983). The test is described as follows: Inhibition of c-Jun N-terminal kinase 1 at 10 uM. The essentials:
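JNK1 activity from UV-stimulated MCF-7 cells, measured with a JNK1 kinase kit in presence of compound.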

In test [9] the target is T2, MAP kinase p38. The test is described as follows: In vitro inhibition of cytokine IL-10 release by human […]. In kind it is functional. The essentials: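 Buffy-coat PBMC at 5×10^5 cells/mL in RPMI1640 with 10% FCS, glutamine, antibiotics; 30 min compound preincubation, then phytohemagglutinin stimulation and 48 h incubation.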
For test [10], the species on record is Mus musculus. The test is described as follows: Inhibition of ear swelling induced by oxazolone induced murine allergic contact dermatitis model at 0.5 mg/ear at 72 hr. In kind it is functional. The essentials: as §1
The species named for test [11] is Homo sapiens. The test can be described thus: In vitro inhibition of cytokine IL-12 release by human […]. In kind it is functional. The essentials: (§2)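 Human PBMC were isolated from buffy coats and diluted 1:1 in saline. Cells were held at 5×10^5 cells/mL in RPMI1640 with 2 mM glutamine and penicillin/streptomycin, then preincubated 30 min with compound. IL-12: 2% FCS, IFN-γ 95 ng/mL for 18 h, then LPS for 24 h. IL-2 and IFN-γ: 10% FCS, phytohemagglutinin for 48 h. Supernatant cytokine measured by sandwich ELISA.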

The test system of test [12] is Mus musculus. The test is described as follows: Inhibition of ear weight induced by 12-O-tetradecanoylphorbol-13-acetate (TPA) in murine chronic irritative contact dermatitis model at 0.5 mg/ear (in vivo). In kind it is functional. Put shortly:
(§3)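 Murine TPA-induced chronic irritative ear dermatitis, with compound given topically per ear. Ear swelling and ear weight were determined 5 h after the last application. Values are mean % inhibition ± SEM of three to five experiments.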

Test [13] deals with Mitogen-activated protein kinase 11 (Homo sapiens) (UniProt Q15759). The test can be described thus: Inhibition of Mitogen-activated protein kinase p38 beta at 1 uM. The essentials: (§4)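 FLAG-tagged p38 isoform cDNA (β2, γ or δ) transfected into COS-1 cells; kinase activity of the expressed isoform measured with compound at 1 μM.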
Chain of Mitogen-activated protein kinase 11 (Homo sapiens) (Q15759 whole entry, canonical isoform): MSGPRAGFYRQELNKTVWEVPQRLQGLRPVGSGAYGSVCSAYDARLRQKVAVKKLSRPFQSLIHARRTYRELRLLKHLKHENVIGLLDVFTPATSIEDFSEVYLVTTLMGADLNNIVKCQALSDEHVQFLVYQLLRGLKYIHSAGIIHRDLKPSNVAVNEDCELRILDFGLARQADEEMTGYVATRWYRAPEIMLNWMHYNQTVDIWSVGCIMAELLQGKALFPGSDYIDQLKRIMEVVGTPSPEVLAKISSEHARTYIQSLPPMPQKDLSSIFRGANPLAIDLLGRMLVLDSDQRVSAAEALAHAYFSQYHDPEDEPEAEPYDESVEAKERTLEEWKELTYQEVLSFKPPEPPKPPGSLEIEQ
Test [14] addresses T1, Myeloperoxidase (Mus musculus). The test can be described thus: Inhibition of myeloperoxidase (MPO) activity induced by TPA in murine chronic irritative contact dermatitis model at 0.5 mg/ear (in vivo). In kind it is organism-based.
Test [15] concerns the target T3, Mitogen-activated protein kinase 12 (Homo sapiens) (UniProt P53778).
T3 sequence (whole entry): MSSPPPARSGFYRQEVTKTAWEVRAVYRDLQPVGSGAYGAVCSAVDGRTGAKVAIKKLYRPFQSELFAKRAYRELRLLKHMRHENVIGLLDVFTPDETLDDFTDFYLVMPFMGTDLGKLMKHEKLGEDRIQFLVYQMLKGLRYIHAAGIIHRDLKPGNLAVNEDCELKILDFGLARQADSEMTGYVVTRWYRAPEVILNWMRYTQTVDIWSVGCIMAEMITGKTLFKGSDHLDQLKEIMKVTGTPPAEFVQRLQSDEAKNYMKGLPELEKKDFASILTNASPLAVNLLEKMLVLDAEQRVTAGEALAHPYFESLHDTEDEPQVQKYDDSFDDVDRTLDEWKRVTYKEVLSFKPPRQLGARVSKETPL
The test is described as follows: Inhibition of Mitogen-activated protein kinase p38 gamma at 1 uM. The essentials:
as §4

The test system of test [16] is Mus musculus. The test can be described thus: Inhibition of ear swelling induced by 12-O-tetradecanoylphorbol-13-acetate (TPA) in murine chronic irritative contact dermatitis model at 0.5 mg/ear (in vivo). In kind it is functional. The essentials: as §3
Test [17] concerns the target T2, MAP kinase p38. The test can be described thus: In vitro inhibition of TNF-alpha release from LPS stimulated human peripheral blood mononuclear cells. In kind it is functional. Put shortly: (§5)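 Human PBMC from buffy coats (Lymphoprep), 5×10^5 cells/mL in RPMI1640 with 2% FCS, glutamine, penicillin/streptomycin; 30 min preincubation with compound, then LPS stimulation, 18 h at 37 °C, 5% CO2.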

For test [18], the species on record is Homo sapiens. The test can be described thus: In vitro inhibition of gamma-interferon release by human […]. In kind it is functional. Put shortly: as §2
Test [19] addresses T1, Myeloperoxidase (Mus musculus). The test is described as follows: Inhibition of myeloperoxidase (MPO) activity induced by oxazolone in murine allergic contact dermatitis model at 0.5 mg/ear at 72 hr (in vivo).
The target of test [20] is T2, MAP kinase p38. The test can be described thus: In vitro inhibition of IL1-beta release from LPS stimulated human peripheral blood mononuclear cells. In kind it is functional. Put shortly:
as §5

Test [21] is filed under the species Mus musculus. The test can be described thus: Inhibition of ear swelling in oxazolone-induced murine allergic contact dermatitis at 0.5 mg/ear at 24 hr. In kind it is functional. The essentials:
as §1

Test [22] addresses T4, Mitogen-activated protein kinase 14 (Homo sapiens, UniProt Q16539). The test is described as follows: In vitro inhibitory activity determined against human mitogen-activated protein kinase p38 alpha.
The species named for test [23] is Homo sapiens. The test can be described thus: In vitro inhibition of cytokine IL-2 release by human […]. In kind it is functional. Put shortly:
as §2

The target of test [24] is T5, Mitogen-activated protein kinase 13 (Homo sapiens) (UniProt O15264).
T5 sequence (whole entry): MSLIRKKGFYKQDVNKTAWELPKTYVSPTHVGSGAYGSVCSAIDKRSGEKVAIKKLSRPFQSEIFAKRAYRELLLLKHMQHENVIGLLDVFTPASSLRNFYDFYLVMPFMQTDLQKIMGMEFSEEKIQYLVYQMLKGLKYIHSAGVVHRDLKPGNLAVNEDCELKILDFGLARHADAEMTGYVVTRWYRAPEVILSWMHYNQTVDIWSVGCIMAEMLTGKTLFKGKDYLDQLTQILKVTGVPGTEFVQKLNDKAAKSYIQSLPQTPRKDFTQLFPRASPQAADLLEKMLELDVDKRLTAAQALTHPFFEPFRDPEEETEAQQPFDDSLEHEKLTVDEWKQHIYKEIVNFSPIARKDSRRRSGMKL
The test can be described thus: Inhibition of Mitogen-activated protein kinase p38 delta at 1 uM. Put shortly: as §4

Test [25] addresses Mitogen-activated protein kinase; ERK1/ERK2 (Homo sapiens) (UniProt P27361+P28482). The test can be described thus: Inhibition of Mitogen-activated protein kinase 3/Mitogen-activated protein kinase 1 (ERK) at 10 uM. In kind it is protein assay. The essentials:
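MCF-7 cells stimulated with EGF; ERK1/2 activity measured with a modified cell-signalling ERK1/2 kinase kit in presence of compound.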

In test [26] the target is T4, Mitogen-activated protein kinase 14. The test is described as follows: Inhibition of Mitogen-activated protein kinase p38 alpha at 1 uM. Put shortly: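 FLAG-tagged p38α cDNA was transfected into COS-1 cells. Kinase activity of the expressed isoform was measured with compound at 1 μM.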
Test [27] concerns Mus musculus. The test can be described thus: Inhibition of ear swelling in oxazolone induced murine allergic contact dermatitis model at 0.5 mg/ear at 48 hr (in vivo). In kind it is functional. Put shortly:
as §1

Test [28] concerns Mus musculus. The test is described as follows: Inhibition of ear swelling in oxazolone induced murine allergic contact dermatitis model at 0.5 mg/ear at 72 hr (in vivo). In kind it is functional. The essentials:
as §1

Test [29] concerns Mus musculus. The test can be described thus: Inhibition of ear swelling in oxazolone-induced murine allergic contact dermatitis at 0.5 mg/ear at 24 hr (in vivo). In kind it is functional. Put shortly:
as §1

Each structure is given as a SMILES string.

T4 sequence (Q16539 whole entry): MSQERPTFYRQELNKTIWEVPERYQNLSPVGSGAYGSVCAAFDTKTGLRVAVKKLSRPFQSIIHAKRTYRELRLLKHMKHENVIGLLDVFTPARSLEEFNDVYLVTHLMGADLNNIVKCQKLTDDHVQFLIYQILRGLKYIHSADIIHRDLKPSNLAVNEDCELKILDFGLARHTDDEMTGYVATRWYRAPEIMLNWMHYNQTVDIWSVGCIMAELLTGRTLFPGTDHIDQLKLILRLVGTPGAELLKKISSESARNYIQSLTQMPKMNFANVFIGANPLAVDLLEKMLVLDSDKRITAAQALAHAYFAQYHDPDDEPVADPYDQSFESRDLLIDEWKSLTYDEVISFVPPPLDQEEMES
Chain of Mitogen-activated protein kinase; ERK1/ERK2 (Homo sapiens) (P27361 whole entry, looked up): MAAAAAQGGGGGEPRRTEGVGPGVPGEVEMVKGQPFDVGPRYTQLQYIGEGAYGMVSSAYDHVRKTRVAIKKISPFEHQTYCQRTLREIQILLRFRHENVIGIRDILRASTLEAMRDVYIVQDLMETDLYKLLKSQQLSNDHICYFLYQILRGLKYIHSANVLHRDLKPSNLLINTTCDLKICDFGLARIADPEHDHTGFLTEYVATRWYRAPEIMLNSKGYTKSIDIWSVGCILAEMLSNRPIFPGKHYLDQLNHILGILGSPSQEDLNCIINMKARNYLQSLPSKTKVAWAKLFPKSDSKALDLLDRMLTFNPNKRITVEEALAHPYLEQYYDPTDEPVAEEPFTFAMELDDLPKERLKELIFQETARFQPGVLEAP
Chain of Mitogen-activated protein kinase; ERK1/ERK2 (Homo sapiens) (P28482 whole entry, looked up): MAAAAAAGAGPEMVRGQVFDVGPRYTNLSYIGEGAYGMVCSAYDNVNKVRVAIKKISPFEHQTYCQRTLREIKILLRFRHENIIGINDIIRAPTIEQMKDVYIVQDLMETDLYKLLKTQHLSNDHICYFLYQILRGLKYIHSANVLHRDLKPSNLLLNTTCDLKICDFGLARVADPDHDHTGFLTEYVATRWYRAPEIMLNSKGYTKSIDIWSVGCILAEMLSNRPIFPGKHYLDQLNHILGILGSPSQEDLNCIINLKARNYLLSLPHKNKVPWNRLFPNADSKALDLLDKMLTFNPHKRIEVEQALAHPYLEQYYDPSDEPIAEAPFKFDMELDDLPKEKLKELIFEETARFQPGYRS
Chain of Mitogen-activated protein kinase 8 (Homo sapiens) (P45983 whole entry): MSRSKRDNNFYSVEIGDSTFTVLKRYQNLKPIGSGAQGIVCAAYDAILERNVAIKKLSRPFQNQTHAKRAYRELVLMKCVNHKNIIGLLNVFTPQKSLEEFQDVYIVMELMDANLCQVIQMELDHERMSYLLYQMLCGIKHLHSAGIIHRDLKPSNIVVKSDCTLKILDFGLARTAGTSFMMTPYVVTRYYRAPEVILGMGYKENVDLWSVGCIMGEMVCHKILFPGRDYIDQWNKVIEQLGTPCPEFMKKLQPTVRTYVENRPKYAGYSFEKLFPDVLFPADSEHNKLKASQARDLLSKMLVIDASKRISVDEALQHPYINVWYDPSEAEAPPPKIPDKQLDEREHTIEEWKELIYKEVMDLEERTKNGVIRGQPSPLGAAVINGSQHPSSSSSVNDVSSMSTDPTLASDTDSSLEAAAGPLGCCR

Consider `CCCCO[C@]1(C(=O)CO)CCC2C3CCC4=CC(=O)CCC4(C)C3C(O)CC21C` (some centres not stated), for which the values for the Inhibition in test [1], in [2] and in test [4] were 43%, 55% and 55%, respectively. For the same compound, in [3], the inhibition was 41%.

On to `Cc1ccccc1C(=O)c1ccc(Nc2ccc(Br)cc2N)cc1Cl`, for which the IC50 was 17 nM in [5]; 4 nM in [6]; 74 nM in test [9]; more than 1000 nM in test [11]; 5 nM in test [17]; more than 1000 nM in [18]. The IC50 in test [20] is 30 nM; in [22] it was 39 nM; in test [23], more than 1000 nM. In addition, the Inhibition in test [7] is listed as 38%; in [10], 46%; in test [12], 34%; in test [16], 27%; in test [21] it was 35%. Moreover, the inhibition in test [8] worked out at 0%; in test [13] it was 93%; in test [14], 79%; in [15] it was 0%; in test [19], 56%; in [24], 0%. Besides, the inhibition in [25] worked out at 0%; in [26], 82%.

On to `Cc1ccccc1C(=O)c1ccc(Nc2ccccc2N)cc1Cl`, for which the IC50 in [5] was 18 nM; in test [6] it was 6 nM; in test [9], 12 nM; in test [11] it was more than 1000 nM; in test [17], 6 nM; in [18] it was more than 1000 nM. Besides, the results for the 50% inhibitory concentration (IC50) in test [20], in test [22] and in test [23] were 14 nM, 10 nM and more than 1000 nM, respectively. Besides, the Inhibition in test [27] came to 46%; in test [12], 27%; in test [16], 37%; in test [28] it was 46%; in [29], 43%. Further, the inhibition stood at 93% in [13]; 73% in test [14]; 0% in [15]; 56% in [19]; 8% in test [24]; 20% in test [25]. In [26], the inhibition came to 88%.
